From the M2OR odorant receptor database

Legend:
Settings in all cases: stereoisomer not certain
UniProt Q8VF43 = target: T1, UniProt Q8VF43
T1 sequence (whole entry): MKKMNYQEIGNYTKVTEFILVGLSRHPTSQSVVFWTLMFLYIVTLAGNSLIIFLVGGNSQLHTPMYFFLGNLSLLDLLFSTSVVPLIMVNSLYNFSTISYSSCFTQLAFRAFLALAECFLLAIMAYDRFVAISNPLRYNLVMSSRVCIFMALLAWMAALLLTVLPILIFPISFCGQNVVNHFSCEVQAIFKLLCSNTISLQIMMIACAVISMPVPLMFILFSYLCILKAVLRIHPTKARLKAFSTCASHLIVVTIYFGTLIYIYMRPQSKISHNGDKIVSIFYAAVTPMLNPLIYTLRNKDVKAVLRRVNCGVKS
Summary of the method: (§1)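 Transient luciferase assays in mammalian cell lines were common, though methods varied by source. The values come from published papers and their supplementary material, with extra details from the original authors when needed. Responsive refers to a measured signal the original authors judged statistically different from baseline, and non-responsive (inactive) to the remainder.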

UniProt Q8VF52 = target: T2, UniProt Q8VF52
T2 sequence (whole entry): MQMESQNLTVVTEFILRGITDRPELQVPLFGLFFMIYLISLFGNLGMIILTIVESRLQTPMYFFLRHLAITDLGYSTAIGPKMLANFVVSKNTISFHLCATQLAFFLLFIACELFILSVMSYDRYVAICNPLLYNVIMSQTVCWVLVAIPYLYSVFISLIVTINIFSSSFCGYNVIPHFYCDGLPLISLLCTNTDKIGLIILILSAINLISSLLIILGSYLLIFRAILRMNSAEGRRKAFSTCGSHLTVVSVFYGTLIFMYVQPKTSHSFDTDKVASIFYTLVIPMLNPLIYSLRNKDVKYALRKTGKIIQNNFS
Summary of the method: as §1

UniProt Q8VFM8 = target: T3, UniProt Q8VFM8
T3 sequence (whole entry): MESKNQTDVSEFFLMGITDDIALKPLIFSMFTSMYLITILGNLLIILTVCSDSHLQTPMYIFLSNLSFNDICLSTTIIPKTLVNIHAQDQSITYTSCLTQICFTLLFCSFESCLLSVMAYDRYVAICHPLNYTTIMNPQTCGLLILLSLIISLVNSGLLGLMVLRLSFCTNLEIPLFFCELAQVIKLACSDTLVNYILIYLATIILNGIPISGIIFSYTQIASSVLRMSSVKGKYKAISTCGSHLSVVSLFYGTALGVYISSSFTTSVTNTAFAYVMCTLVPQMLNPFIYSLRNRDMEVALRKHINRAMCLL
Summary of the method: as §1

UniProt Q8VF87 = target: UniProt Q8VF87
Summary of the method: as §1
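Further: active if original authors judged signal statistically different from baseline.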

UniProt Q8VF87, sequence (Q8VF87 as listed by the source): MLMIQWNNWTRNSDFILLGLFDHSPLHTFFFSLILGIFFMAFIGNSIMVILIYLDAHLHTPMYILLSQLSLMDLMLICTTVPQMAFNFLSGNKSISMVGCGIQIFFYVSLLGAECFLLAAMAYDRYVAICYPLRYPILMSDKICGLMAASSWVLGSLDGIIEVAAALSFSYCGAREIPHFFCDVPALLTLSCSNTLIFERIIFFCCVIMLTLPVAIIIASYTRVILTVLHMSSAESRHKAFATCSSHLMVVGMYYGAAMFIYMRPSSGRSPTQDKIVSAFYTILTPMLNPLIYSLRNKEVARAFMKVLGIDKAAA

| Compound | odorant receptor agonist call (UniProt Q8VF43) | odorant receptor agonist call (UniProt Q8VF52) | odorant receptor agonist call (UniProt Q8VFM8) | odorant receptor agonist call (UniProt Q8VF87) |
| --- | --- | --- | --- | --- |
| CCC(C)O (stereo not given) | inactive | inactive | inactive |  |
| COc1cnccn1 | inactive | inactive | inactive |  |
| CSSSC | inactive | inactive | inactive |  |
| CCCCCCC(C=O)=Cc1ccccc1 | inactive | inactive | inactive |  |
| C=C(CC)CCCC(C)(C)O | inactive | inactive | inactive |  |
| C=C(C)C1CC=C(C)CC1 (stereo not given) | inactive | inactive | inactive |  |
| C=CC(=O)CCCCC | inactive | inactive | inactive |  |
| CC(=O)OC1(C)CCC23CC1C(C)(C)C2CCC3C (stereo not given) | active | active | inactive |  |
| CCC(C)c1nccnc1OC (stereo not given) | inactive | inactive | inactive |  |
| c1ccc2ncccc2c1 | inactive | active | inactive |  |
| C1CCOCC1 | inactive | inactive | inactive |  |
| CC(C)CS | inactive | inactive | inactive |  |
| CCc1ncc(C)nc1CC | inactive | inactive | inactive |  |
| CC(=O)C=CC1=C(C)CCCC1(C)C | inactive | active | inactive |  |
| OCC=Cc1ccccc1 | inactive | inactive | inactive |  |
| CCc1nccnc1CC | inactive | inactive | inactive |  |
| OCCc1ccccc1 | inactive | inactive | inactive |  |
| CC1(C)CC(=O)CC(=O)C1 | inactive | inactive | inactive |  |
| CC(CC=O)CCCC(C)(C)O (stereo not given) | inactive | inactive | inactive |  |
| CSSCc1ccco1 | inactive | inactive | inactive |  |
| CCc1ccccc1O | inactive | inactive | inactive |  |
| CCCC=O | inactive | inactive | inactive |  |

| Compound | odorant receptor agonist call (UniProt Q8VF43) | odorant receptor agonist call (UniProt Q8VF52) | odorant receptor agonist call (UniProt Q8VFM8) | odorant receptor agonist call (UniProt Q8VF87) |
| --- | --- | --- | --- | --- |
| CNc1ccccc1C(=O)OC | inactive | inactive | inactive |  |
| CCCCCCCCCC=CC=O | inactive | inactive | inactive |  |
| Cc1ccc(OC(=O)C(C)C)cc1 | inactive | inactive | inactive |  |
| COc1ccccc1 | inactive | inactive | inactive |  |
| CCCC(C)C(=O)OCC (stereo not given) | inactive | inactive | inactive |  |
| O=C([O-])CCCCCCC(=O)[O-].[H+].[H+] | inactive | inactive | inactive |  |
| CCc1ccc(O)cc1 | inactive | inactive | inactive |  |
| CC=C(C)C=O | inactive | inactive | inactive |  |
| CCc1occc(=O)c1O | inactive | inactive | inactive |  |
| CCCCCCC(C)O (stereo not given) | inactive | inactive | inactive |  |
| CC(C)CCN | inactive | inactive | inactive |  |
| CCCCCCCCC=CC=O | inactive | inactive | inactive |  |
| CCCCCCC(=O)OCCCC | inactive | inactive | inactive |  |
| O=C(O)CCCCCCCCC(=O)O | inactive | inactive | inactive |  |
| C1CCOC1 | inactive | inactive | inactive |  |
| CCCCCC=CCCC=O | inactive | inactive | inactive |  |
| CCSCC | inactive | inactive | inactive |  |
| Cc1occc1SSc1ccoc1C | inactive | inactive | inactive |  |
| CC1CCC(C(C)C)C(=O)C1 (stereo not given) | inactive | inactive | inactive |  |
| COc1nccnc1C | inactive | inactive | inactive |  |
| Cc1ccc(C(C)C)c(O)c1 | inactive | inactive | inactive |  |
| C=CC(C)=CCC=C(C)CCC=C(C)C | inactive | inactive | inactive |  |

| Compound | odorant receptor agonist call (UniProt Q8VF43) | odorant receptor agonist call (UniProt Q8VF52) | odorant receptor agonist call (UniProt Q8VFM8) | odorant receptor agonist call (UniProt Q8VF87) |
| --- | --- | --- | --- | --- |
| O=C(O)C1CCC1 | inactive | inactive | inactive |  |
| CCC(S)C(C)CO (stereo not given) |  |  |  | inactive |
| CC(=O)OCc1ccc2c(c1)OCO2 | inactive | inactive | inactive |  |
| CCOC(=O)C(C)CC (stereo not given) | inactive | inactive | inactive |  |
| CCSSCC | inactive | inactive | inactive |  |
| CCCCCOC(=O)CCC | inactive | inactive | inactive |  |
| CCCCCCCCCCOC(C)=O | inactive | inactive | inactive |  |
| CCCCCOC(=O)CC | inactive | inactive | inactive |  |
| CCCCCCC=CC=O | inactive | inactive | inactive |  |
| Cc1ccccc1OC(=O)C(C)C | inactive | inactive | inactive |  |
| C=CC(=C)CCC=C(C)C | inactive | inactive | inactive |  |
| CCCCCC(C)O (stereo not given) | inactive | inactive | inactive |  |
| CC=Cc1ccc(OC)cc1 | inactive | inactive | inactive |  |
| CC(=O)OCCc1ccccc1 | inactive | inactive | inactive |  |
| CCCCCCCOC(=O)C(C)C | inactive | inactive | inactive |  |
| CC1CC=CCCCCCCCCCC(=O)C1 (stereo not given) | inactive | inactive | inactive |  |
| CC(C)=CCCC(C)=CCOC(=O)C(C)C | inactive | inactive | inactive |  |
| C=C(C)C1CCC(C)C(O)C1 (stereo not given) | inactive | inactive | inactive |  |
| COc1nccnc1C(C)C | inactive | inactive | inactive |  |
| CC(C)=C1CCC(C)CC1=O (stereo not given) | inactive | inactive | inactive |  |
